HKDC1 inhibitor: HKDC1 hexokinase inhibitors, primary screen, biochemical, fluorescence, uHTS | Q2TB90 | recombinant HKDC1, G6PDH/diaphorase resazurin coupled fluorescence | inhibition, % at 20 µM | hit rate 0.16% among 340,000;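 active = inhibition above about 35% when tested at 20 µM, limit read from the data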;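 note: plate controls were DMSO wells with enzyme for no effect and DMSO wells lacking enzyme for full effect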
Target sequence (Q2TB90 whole entry, looked up): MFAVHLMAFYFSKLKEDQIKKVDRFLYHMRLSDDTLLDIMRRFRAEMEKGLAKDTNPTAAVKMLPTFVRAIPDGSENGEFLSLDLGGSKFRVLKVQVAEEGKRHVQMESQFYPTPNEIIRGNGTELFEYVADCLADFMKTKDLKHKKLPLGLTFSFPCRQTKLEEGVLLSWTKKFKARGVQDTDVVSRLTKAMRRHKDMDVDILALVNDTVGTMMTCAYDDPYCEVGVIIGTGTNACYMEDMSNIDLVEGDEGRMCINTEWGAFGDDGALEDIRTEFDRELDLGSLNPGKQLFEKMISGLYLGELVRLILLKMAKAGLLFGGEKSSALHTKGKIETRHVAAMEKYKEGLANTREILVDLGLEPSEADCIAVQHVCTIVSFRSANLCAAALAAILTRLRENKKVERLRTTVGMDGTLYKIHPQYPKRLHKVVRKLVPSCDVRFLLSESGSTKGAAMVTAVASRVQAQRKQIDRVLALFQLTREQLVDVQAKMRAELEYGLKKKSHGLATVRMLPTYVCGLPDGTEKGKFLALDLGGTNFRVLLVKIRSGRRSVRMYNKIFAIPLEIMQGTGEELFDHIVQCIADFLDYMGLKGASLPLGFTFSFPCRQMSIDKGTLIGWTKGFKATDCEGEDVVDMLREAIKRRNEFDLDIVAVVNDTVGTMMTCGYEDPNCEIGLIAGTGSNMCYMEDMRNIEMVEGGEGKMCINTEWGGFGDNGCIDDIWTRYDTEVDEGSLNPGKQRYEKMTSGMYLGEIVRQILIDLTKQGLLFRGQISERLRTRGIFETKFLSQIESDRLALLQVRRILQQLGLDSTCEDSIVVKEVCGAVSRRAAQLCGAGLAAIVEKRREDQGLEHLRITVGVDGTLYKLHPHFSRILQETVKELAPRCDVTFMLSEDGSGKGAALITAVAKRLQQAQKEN
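Assay system: in-house recombinant HK5 (HKDC1) enzyme. Input: HKDC1 at 5 µg/mL. Medium: Tris pH 8.0 buffer with MgCl2, Tween-20, BSA, BME. Dosing: single 20 µM dose. Schedule: 90 min reaction incubation at room temperature, dark. Signal: resazurin-to-resorufin fluorescence via G6PDH and diaphorase coupling, 525/613 nm. Controls: DMSO-enzyme wells negative, buffer-substituted wells positive.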
G6PDH CS: L. mesenteroides G6PDH inhibitors, counter-screen for G6PDH-coupled screening assays, biochemical, Leuconostoc mesenteroides enzyme; Purified L. mesenteroides G6PDH, diaphorase/resazurin coupled fluorescence, 45 min; inhibition, % at 5 µM; hit rate 0.12% among 200,000; AID 1020, 2008; in the data active = inhibition above about 50%
PfG6PD inh: PfG6PD enzyme inhibitors, primary screen, biochemical, fluorescence intensity, uHTS | AID 504690, 2011 | PfGluPho enzyme, NADPH resazurin-diaphorase fluorescence | hit rate 0.78% among 350,000 | inhibition, % at 20 µM | glucose-6-phosphate dehydrogenase-6-phosphogluconolactonase (Plasmodium falciparum 3D7);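 active = inhibition reaching at least a set limit at 20 µM in the primary screen, cut at about 59% in these data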;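 note: 0% = DMSO wells with substrate and 100% = DMSO wells lacking glucose-6-phosphate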
Diaphorase act: compounds boosting diaphorase resazurin reduction – biochemical, uHTS, resorufin fluorescence, counter-screen for diaphorase-coupled primary assays, primary screen; Diaphorase/resazurin coupled assay, 16 min; active compounds read high; 1 = vehicle wells, 0 = NADH-free wells; activation factor at 20 µM; hit rate 0.005% among 190,000;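 active = diaphorase activity raised at least twofold by the compound at 20 µM; inactive = activation factor below 2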
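Material: bacterial diaphorase enzyme (C. kluyveri); amount: enzyme 0.07 U/mL final; reagent: NADH substrate 0.114 mM plus resazurin dye 0.1 mM, final; doses: single compound dose of 20 µM, 1% DMSO final; timing: 16 min enzyme reaction, ambient temperature; measured by: fluorescence of resorufin, 544 nm excitation, 590 nm emission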
Diaph inh CS: diaphorase inhibitors and chemical oxidizers, primary screen, counter-screen for diaphorase-coupled primary assays, biochemical, uHTS, resorufin fluorescence; inhibition, % at 20 µM; hit rate 0.69% among 190,000; diaphorase resazurin-to-resorufin fluorescence, NADH, 16 min; bacterial (C. kluyveri) enzyme, not human;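 active = primary screen inhibition at 20 µM above a set limit, cut at about 50% in these data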;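 note: plate controls were DMSO with full reaction for no effect and wells lacking NADH for full effect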
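System: Bacterial diaphorase enzyme (C. kluyveri) | Incubation: 16-min room-temperature incubation before reading | Benchmarks: No-NADH positive control and DMSO neutral control | Measured by: Resorufin fluorescence 544/590 nm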
PfGluPho conf: PfG6PD inhibitors, hit retest, confirmation, biochemical, fluorescence intensity, single concentration; shares compounds with PfG6PD inh; recombinant PfGluPho, NADPH-diaphorase-resazurin fluorescence; inhibition, % at 20 µM; hit rate 34% among 2,400;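 active = inhibition of at least 50% at 20 µM in any single replicate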;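 note: 0% = DMSO with substrate and 100% = DMSO lacking glucose-6-phosphate substrate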
Diaphorase 10uM: diaphorase inhibitors and chemical oxidizers, confirmation, counter-screen for P. falciparum G6PD inhibitor project, biochemical, fluorescence intensity, 10 µM NADPH; AID 504862, 2011; diaphorase-coupled resazurin reduction, NADPH 10 uM; hit rate 39% among 820; shares compounds with PfG6PD inh; inhibition, % at 20 µM;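 active = average inhibition reaching 50% or more with the compound at 20 µM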;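 note: resorufin red fluorescence formed as diaphorase reduces resazurin using NADPH; 0% = DMSO with enzyme and 100% = DMSO without enzyme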
Diaphorase 30uM: diaphorase inhibitors and chemical oxidizers, confirmation, counter-screen for P. falciparum G6PD inhibitor project, biochemical, fluorescence intensity, 30 µM NADPH. shares compounds with PfG6PD inh. Diaphorase/resazurin coupled assay, resorufin fluorescence. inhibition, % at 20 µM. hit rate 29% among 820. AID 504863, 2011;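 active = inhibition averaging 50% or more, tested at 20 µM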;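 note: 0% = DMSO with enzyme and 100% = DMSO wells lacking diaphorase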
* marks the source's active call; other numbers are inactive results; . = no result given. Only some compounds are listed: those with a hit (about 1.2% of all), similar ones and a draw of the others.

SMILES	HKDC1 inhibitor	G6PDH CS	PfG6PD inh	Diaphorase act	Diaph inh CS	PfGluPho conf	others
Cc1nn(C(=O)c2cccnc2)c(C)c1Sc1ccc(Br)cc1	-3	0	67*	0.9	12	44
CC1(C)CC2(OC2c2ccccc2[N+](=O)[O-])C(=O)c2ccccc21 (configuration not stated)	.	.	13	.	.	.
CCC1CCc2c(sc(NC(=O)c3cnccn3)c2C(N)=O)C1 (configuration not stated)	-8	.	69*	.	.	33
CC(C)n1cnc2c(NCc3ccccc3)cc(N[C@H](C)CO)cc21	20	.	67*	.	.	37
CN(C(=O)c1cnc(N2CCN(c3ncccn3)CC2)c2ccccc12)c1ccc(Cl)cc1	1	6	98*	0.8	17	35
O=C(CSc1ncn(-c2ccccc2)n1)N1CCc2ccccc21	0	-28	60*	0.9	13	6
CC(=O)n1cc([C@H]2C=C(C(=O)N3CCN(Cc4ccc5c(c4)OCO5)CC3)O[C@@H](OCc3ccc(CO)cc3)C2)c2ccccc21	-6	7	6	0.8	23	.
CCC(=O)c1ccc(OCC(=O)N2CCN(S(=O)(=O)c3ccc(Cl)s3)CC2)cc1	5	.	-1	.	.	.
CN(C)c1cc(Nc2ccc(O)cc2)c([N+](=O)[O-])c2nonc12	-3	.	-5	.	.	.
CCOc1ccccc1-n1c(=S)sc2c(=O)n(-c3ccc(F)cc3)c(SCC(=O)O)nc21	5	.	69*	.	.	17
O=C(c1ccc(Cl)cc1)c1ccccc1C(=O)N1CCOCC1	-9	17	63*	1.1	-6	11
COc1cccc(/C=N/NC(=O)CSc2cccc3cccnc23)c1	-18	.	69*	.	.	54*	Diaphorase 10uM=64*;Diaphorase 30uM=41
Cc1ccc(NC(=O)c2cc(C)n(-c3cccc(C)c3)c2C)cc1	-8	-12	82*	0.8	20	32
COc1cccc(-c2[nH]nc3c2C(c2ccsc2)C(C#N)=C(N)O3)c1 (configuration not stated)	15	2	61*	0.6	42	34
c1ccc(COn2nnc3ccccc32)c(COn2nnc3ccccc32)c1	9	-8	50	0.8	19	14
Cc1onc(-c2ccccc2Cl)c1C(=O)NCc1cccnc1	4	-12	0	0.9	13	.
C=CCc1c(C)[nH]c(=S)c(C#N)c1C	1	8	73*	0.6	38	56*	Diaphorase 10uM=-13;Diaphorase 30uM=-21
Cc1c(Cl)cccc1N=C1NC(=O)CS1	.	.	66*	.	.	43
O=c1oc2ccccc2cc1-c1nc2ccccc2o1	-3	-4	-5	1	5	.
O=C(O)c1ccc2nc(-c3ccccc3)c(-c3ccccc3)nc2c1	-2	1	8	0.8	18	.
CNC(=O)C[C@H]1C(=O)N(c2ccccc2)C[C@@H]1CSC	.	.	4	.	.	.
O=S(=O)(c1cccs1)N1CCCc2cccc(O)c21	25	14	93*	0.9	13	26
N#CNC(=Nc1ccc(Cl)cc1)Oc1ccccc1	1	.	-6	.	.	.
N#Cc1cc2c([nH]c1=S)CCCCCC2	-1	4	63*	0.9	14	22
O=C(Cc1ccccc1F)Nc1cccc(S(=O)(=O)N2CCCCC2)c1	.	.	9	.	.	.
SMILES	HKDC1 inhibitor	G6PDH CS	PfG6PD inh	Diaphorase act	Diaph inh CS	PfGluPho conf	others
Cc1c(Cl)cccc1S(=O)(=O)Nc1ccnn1C	-6	.	-18	.	.	.
COc1ccc(NC(=O)CN(C)S(=O)(=O)c2ccc(Cl)cc2)cn1	0	.	13	.	.	.
Cc1cc2nc3s/c(=C/c4ccc(-c5ccccc5C(=O)O)o4)c(=O)n3c2cc1C	15	.	32	.	.	.
COc1cccc(C(=O)Nc2sc(C(C)C)cc2C(N)=O)c1OC	-3	.	98*	.	.	23
Cc1cc(C)c2c(n1)sc1c(N3CCCCC3)ncnc12	17	.	70*	.	.	0
C[C@@H]1CN([C@H](C)CO)C(=O)c2cc(Br)cnc2O[C@H]1CN(C)C(=O)CC1CC1	.	.	14	.	.	.
Cc1[nH]n(-c2ccccc2)c(=S)c1C=NCCCN=Cc1c(C)[nH]n(-c2ccccc2)c1=S	-31	6	62*	0.9	13	27
O=C(Nc1ccc(S(=O)(=O)N2CCCC2)cc1)C1CC(=O)N(CCc2ccc(F)cc2)C1 (configuration not stated)	-4	.	1	.	.	.
OCc1ccccc1N=c1ssnc1Cl	.	3	.	0.8	16	.
CC(O/N=C/c1ccc(OC(F)F)cc1)C(=O)Nc1cccc(S(=O)(=O)N2CCOCC2)c1 (configuration not stated)	-6	16	18	0.9	14	.
O=S(=O)(c1ccc2oc(=S)[nH]c2c1)N1CCOCC1	-7	.	66*	.	.	19
COc1cc(NCCCCCCN)c2ncccc2c1OC	20	.	90*	.	.	46
CCOCC(=O)Nc1nnc(COc2ccc(Cl)cc2)s1	-12	9	62*	1	4	15
O=C(O)c1ccc(-c2ccc(/C=N/Nc3ccc([N+](=O)[O-])cc3)o2)cc1	3	.	71*	.	.	36
CCc1[nH]c(=O)c(C#N)c2c1CCCC2	-4	-2	3	1.1	-10	.
CCn1c(SCC(=O)c2ccc3c(c2)Cc2ccccc2-3)nnc1-c1ccc(N)cc1	-6	10	0	1.1	-5	.
c1ccc(CN2CCC(N3CCC(N4CCCCCC4)CC3)CC2)cc1	-4	.	14	.	.	.
Cc1ccc(CSCC(=O)N/N=C/c2sccc2C)cc1	-2	2	78*	0.9	15	52*	Diaphorase 10uM=63*;Diaphorase 30uM=54*

Bioassay records deposited in PubChem BioAssay by Sanford-Burnham Center for Chemical Genomics.
